From ChEMBL document CHEMBL1147656, “Biological evaluation of bishydroxymethyl-substituted cage dimeric 1,4-dihydropyridines as a novel class of p-glycoprotein modulating agents in cancer cells” (J Med Chem, 2006)

Assays:
[1] = target: T1, ATP-dependent translocase ABCB1 (Homo sapiens, UniProt P08183); test: Inhibition of P-glycoprotein
How it was run: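 Rhodamine 123 uptake in L5178YvMDR mouse T-lymphoma cells and the parental line, 2 × 10⁶ cells/mL in serum-free McCoy's 5A. Compound preincubated 10 min at room temperature, then rhodamine 123 (5.2 µM final) added for 20 min at 37 °C. Cells washed twice in PBS and 1 × 10⁴ cells read by flow cytometry. IC50 taken from sigmoidal curve of fluorescence activity ratio versus concentration. Mean of two determinations.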

[2] = target: T1, ATP-dependent translocase ABCB1; test: Ratio of rhodamine123 uptake in MDR1 transfected cells vs parental L5178Y cells at 30 uM; format: functional, cell-based; details: mouse
How it was run: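 Fluorescence activity ratio at 30 µM compound. L5178Y parental and L5178YvMDR cells (2 × 10⁶/mL, serum-free McCoy's 5A) preincubated 10 min at room temperature with compound, then rhodamine 123 (5.2 µM final) added for 20 min at 37 °C. After two PBS washes, 1 × 10⁴ cells read by flow cytometry. Ratio calculated from uptake in treated versus untreated control cells. Mean of two determinations.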

[3] = system: L5178Y; test: Cytotoxicity against mouse L5178Y cell line; format: functional, cell-based
How it was run: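 MTT assay on L5178Y mouse T-lymphoma parental cells or the L5178YvMDR (mdr1-transfected) subline. Compound-treated cells cultured 48 h at 37 °C under 5% CO2. MTT added (0.5 mg/mL final) for another 4 h at 37 °C. Formazan dissolved in 10% SDS in 0.01 M HCl overnight, then absorbance read. Absorbance corrected for cell control and compound, IC50 taken from sigmoidal curve. Mean of two determinations.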

T1 sequence (P08183 whole entry): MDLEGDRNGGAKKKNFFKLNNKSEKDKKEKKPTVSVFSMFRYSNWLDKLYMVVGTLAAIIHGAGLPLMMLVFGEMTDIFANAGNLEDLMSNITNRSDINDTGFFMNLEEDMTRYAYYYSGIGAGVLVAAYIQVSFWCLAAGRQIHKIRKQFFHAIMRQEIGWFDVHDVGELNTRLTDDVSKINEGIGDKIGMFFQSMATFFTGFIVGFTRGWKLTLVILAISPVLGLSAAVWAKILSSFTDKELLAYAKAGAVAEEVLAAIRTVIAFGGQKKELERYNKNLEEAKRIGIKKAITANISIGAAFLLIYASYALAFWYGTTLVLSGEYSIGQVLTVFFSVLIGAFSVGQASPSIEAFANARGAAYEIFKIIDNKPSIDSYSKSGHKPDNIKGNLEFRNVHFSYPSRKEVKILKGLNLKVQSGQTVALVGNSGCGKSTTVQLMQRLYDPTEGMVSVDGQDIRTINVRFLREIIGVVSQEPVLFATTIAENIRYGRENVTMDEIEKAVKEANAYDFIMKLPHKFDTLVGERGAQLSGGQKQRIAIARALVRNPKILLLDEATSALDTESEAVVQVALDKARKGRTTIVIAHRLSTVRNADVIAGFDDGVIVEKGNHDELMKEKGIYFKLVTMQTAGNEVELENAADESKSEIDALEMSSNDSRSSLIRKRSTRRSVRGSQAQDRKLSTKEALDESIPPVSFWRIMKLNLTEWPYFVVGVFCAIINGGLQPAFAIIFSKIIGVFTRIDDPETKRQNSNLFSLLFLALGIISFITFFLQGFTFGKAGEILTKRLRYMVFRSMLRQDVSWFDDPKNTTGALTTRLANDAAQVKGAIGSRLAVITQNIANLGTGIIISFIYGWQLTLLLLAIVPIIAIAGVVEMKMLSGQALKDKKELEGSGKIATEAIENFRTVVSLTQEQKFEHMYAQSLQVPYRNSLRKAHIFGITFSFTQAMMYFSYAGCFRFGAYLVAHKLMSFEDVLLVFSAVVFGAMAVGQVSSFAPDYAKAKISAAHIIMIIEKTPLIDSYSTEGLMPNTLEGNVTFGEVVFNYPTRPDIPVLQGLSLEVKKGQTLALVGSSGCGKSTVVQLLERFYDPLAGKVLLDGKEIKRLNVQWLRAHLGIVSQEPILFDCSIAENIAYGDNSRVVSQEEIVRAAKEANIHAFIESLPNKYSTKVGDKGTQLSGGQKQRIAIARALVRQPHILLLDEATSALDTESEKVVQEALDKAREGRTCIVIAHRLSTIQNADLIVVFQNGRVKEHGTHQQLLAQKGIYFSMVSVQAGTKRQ

## CC(C)(C)OC(=O)N1C2C3C4N(C(=O)OC(C)(C)C)C5C(C1[C@]5(CO)[C@H]3c1ccccc1)[C@@H](c1ccccc1)[C@@]24CO
[1]
  IC50: 6.1 µM
[2]
  Ratio: 33
[3]
  IC50: 2.5 µM

## OC[C@]12C3C4C1N(Cc1ccccc1)C1C(C(N3Cc3ccccc3)[C@]1(CO)[C@H]4c1ccccc1)[C@H]2c1ccccc1
[1]
  IC50: < 1 µM
[2]
  Ratio: 26.5
[3]
  IC50: 11.9 µM

## COC(=O)N1C2C3C4N(C(=O)OC)C5C(C1[C@]5(CO)[C@H]3c1ccccc1)[C@@H](c1ccccc1)[C@@]24CO
[1]
  IC50: 3.8 µM
[2]
  Ratio: 21.6

## O=C(Oc1ccccc1)N1C2C3C4N(C(=O)Oc5ccccc5)C5C(C1[C@]5(CO)[C@H]3c1ccccc1)[C@@H](c1ccccc1)[C@@]24CO
[1]
  IC50: < 1 µM
[2]
  Ratio: 30.8
[3]
  IC50: 12.7 µM

## CN1C2C3C4N(C)C5C(C1[C@]5(CO)[C@H]3c1ccccc1)[C@@H](c1ccccc1)[C@@]24CO
[1]
  IC50: 17.6 µM
[2]
  Ratio: 34.3
[3]
  IC50: 7.1 µM
